Experimental findings from ChEMBL document CHEMBL3822428, “Design, Synthesis, and Biological Evaluation of Potential Prodrugs Related to the Experimental Anticancer Agent Indotecan (LMP400)” (J Med Chem, 2016) are described below.

Activity calls are given as the source filed them. No cut-off for these calls is given here.

The nature of data set [1]: Antiproliferative activity in human […] cells assessed as cell growth inhibition after 48 hrs by SRB assay. The format is functional. Summed up: (§1)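 NCI-60 screen: cells exposed to compound at 100, 10, 1, 0.1 and 0.01 μM for 48 h, then sulforhodamine B staining. Optical density ratio to control plotted as percent growth versus log10 concentration; GI50 interpolated between points above and below 50% growth.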

Data set [2] concerns the target T1, DNA topoisomerase 1 (Homo sapiens) (UniProt P11387).
T1 sequence (whole entry): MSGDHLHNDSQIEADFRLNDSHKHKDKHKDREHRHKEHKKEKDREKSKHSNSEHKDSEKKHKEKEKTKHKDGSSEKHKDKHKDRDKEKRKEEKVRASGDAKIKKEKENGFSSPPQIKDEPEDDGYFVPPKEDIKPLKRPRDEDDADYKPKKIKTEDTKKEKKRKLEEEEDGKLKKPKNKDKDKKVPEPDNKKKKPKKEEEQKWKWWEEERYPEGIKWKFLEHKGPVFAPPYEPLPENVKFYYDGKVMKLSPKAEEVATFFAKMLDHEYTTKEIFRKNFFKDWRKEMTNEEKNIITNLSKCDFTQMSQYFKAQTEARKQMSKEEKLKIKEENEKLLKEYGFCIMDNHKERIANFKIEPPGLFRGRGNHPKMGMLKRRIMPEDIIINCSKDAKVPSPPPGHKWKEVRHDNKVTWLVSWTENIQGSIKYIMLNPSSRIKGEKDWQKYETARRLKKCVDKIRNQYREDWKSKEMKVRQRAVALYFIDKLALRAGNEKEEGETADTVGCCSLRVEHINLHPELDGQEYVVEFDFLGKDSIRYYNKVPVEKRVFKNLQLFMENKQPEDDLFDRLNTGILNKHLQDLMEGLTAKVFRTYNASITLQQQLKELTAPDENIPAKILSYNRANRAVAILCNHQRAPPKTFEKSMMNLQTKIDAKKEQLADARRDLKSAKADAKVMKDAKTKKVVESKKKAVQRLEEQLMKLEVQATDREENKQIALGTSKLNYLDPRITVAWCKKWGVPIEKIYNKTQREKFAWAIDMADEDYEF
Kind of data set: Inhibition of human recombinant Top1 expressed in baculovirus using [32P]-3-end labeled 117 bp DNA oligonucleotide as substrate assessed as enzyme mediated DNA cleavage after 20 mins by SDS-PAGE analysis relative to camptothecin. Details: concentration or dose not given beside the values. The gist of the method: (§2)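 Baculovirus-purified human recombinant Top1 with ~2 nM 117-bp oligonucleotide, 3'-end labeled by Klenow fill-in with [α-32P]dGTP. Stopped with 0.5% SDS and formamide dye; 20% denaturing PAGE, phosphoimager.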

Data set [3] is described as follows: Antiproliferative activity in human DU145 cells assessed as cell growth inhibition after 48 hrs by SRB assay. It counts as functional. The conditions noted are these: DU-145, 48 h. Summed up:
as §1
(In SRB staining, fixed cells bind dye roughly in proportion to their protein.)

Data set [4] can be described thus: Antiproliferative activity in human UACC62 cells assessed as cell growth inhibition after 48 hrs by SRB assay. The format is functional. The note with it: UACC-62, 48 h. The gist of the method:
as §1

The nature of data set [5]: Antiproliferative activity in human SF539 cells assessed as cell growth inhibition after 48 hrs by SRB assay. The conditions noted are these: SF-539, 48 h. It counts as functional. Summed up:
as §1

The next data set deals with SN12C. Kind of data set: Antiproliferative activity in human SN12C cells assessed as cell growth inhibition after 48 hrs by SRB assay. The format is functional. The gist of the method:
as §1

Data set [6] can be described thus: Antiproliferative activity in human HCT116 cells assessed as cell growth inhibition after 48 hrs by SRB assay. It counts as functional. The conditions noted are these: HCT-116, 48 h. The gist of the method:
as §1

Data set [7] can be described thus: Antiproliferative activity in human HOP62 cells assessed as cell growth inhibition after 48 hrs by SRB assay. The format is functional. The conditions noted are these: HOP-62, 48 h. The gist of the method:
as §1

The next data set has as its system MCF7. Kind of data set: Antiproliferative activity in human MCF7 cells assessed as cell growth inhibition after 48 hrs by SRB assay. The conditions noted are these: MCF7, 48 h. The format is functional. Summed up:
as §1

In data set [8] the target is T1, DNA topoisomerase 1 (Homo sapiens). Kind of data set: Inhibition of human recombinant Top1 expressed in baculovirus using [32P]-3-end labeled 117 bp DNA oligonucleotide as substrate assessed as enzyme mediated DNA cleavage at 0.1 to 100 uM after 20 mins by SDS-PAGE analysis relative to camptothecin. More on the design: scale not given: the % may be the effect or the level left. The gist of the method: as §2

Data set [9] deals with Plasma. Kind of data set: Drug uptake in rat plasma treated with of 2-Methoxy-6-(3-morpholinopropyl)-5,12-dioxo-6,12-dihydro 5H-[1,3]dioxolo[4,5:5,6]indeno[1,2-c]isoquinolin-3-yl Acetate after 15 mins by LC-MS/MS analysis. It counts as ADME, cell-free. The note with it: 0.25 h. Summed up:
(§3)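 Rat plasma at 37 °C with compound at 5 μM, duplicate runs alongside enalapril and warfarin controls. Aliquots taken at 0, 1, 3, 5 and 15 min into three volumes ice-cold methanol with propranolol internal standard, held ≥10 min at -20 °C, centrifuged. Parent quantified by LC-MS/MS in positive ion mode, expressed as % of time-zero concentration.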

The nature of data set [10]: Drug uptake in RPMI1640 medium treated with2-Methoxy-6-(3-morpholinopropyl)-5,12-dioxo-6,12-dihydro-5H-[1,3]dioxolo[4,5:5,6]indeno[1,2-c]isoquinolin-3-yl Methyl Succinate by at 10 uM after 99 hrs by LC-MS analysis. It counts as physicochemical. The gist of the method:
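Compound (10 μM) incubated in cell-free RPMI 1640 medium at 37 °C for 99 h. Aliquot filtered and analysed by LC-MS, diode-array detection at 280 nm, flow 0.75 mL/min, for conversion to parent phenol.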

Data set [11] has as its system Plasma. Kind of data set: Drug metabolism in rat plasma assessed as compound 9 formation at 5 uM after 15 mins by LC-MS/MS analysis. It counts as ADME, cell-free. The conditions noted are these: 0.25 h. The gist of the method: as §3
A short description of data set [12]: Half life in rat plasma at 5 uM by LC-MS/MS analysis. The format is ADME, cell-free. The gist of the method: as §3

In general, GI50 refers to the concentration that inhibits growth by half. As for `COc1cc2c(=O)n(CCCN3CCOCC3)c3c(c2cc1O)C(=O)c1cc2c(cc1-3)OCO2`, the GI50 in data set [1] came out at 871 nM. For the same compound, in [2], the Activity turned out to be 50%.
As for `COC(=O)CCC(=O)Oc1cc2c3c(n(CCCN4CCOCC4)c(=O)c2cc1OC)-c1cc2c(cc1C3=O)OCO2`, the GI50 was 66 nM in data set [1]; less than 10 nM in [3]; less than 10 nM in data set [4]; less than 10 nM in data set [5]; less than 10 nM in the data set on SN12C; 14 nM in data set [6]. Also, the 50% growth inhibitory concentration (GI50) (in [7]; in the data set with MCF7) was less than 10 nM throughout. The Activity in data set [2] is 20%.
Regarding `COc1cc2c3c(n(CCCN4CCOCC4)c(=O)c2cc1OC(=O)c1ccccc1)-c1cc2c(cc1C3=O)OCO2`, the GI50 in data set [1] amounted to 30900 nM; in [3] it was 724 nM; in data set [4] it was 59 nM; in [5] it was 135 nM; in the data set on SN12C, 195 nM; in data set [6], 5890 nM. Further, the GI50 in data set [7] stood at 2140 nM; with MCF7, 15 nM. The Activity in data set [2] was 20%.
In the case of `COc1cc2c(=O)n(CCCN3CCOCC3)c3c(c2cc1OC(=O)N(C)C)C(=O)c1cc2c(cc1-3)OCO2`, the concentration for 50% growth inhibition (GI50) in data set [1] stood at 12000 nM; in [3], 1550 nM; in data set [4] it was 4470 nM; in data set [5] it was 1860 nM; with SN12C, 2400 nM; in [6], 6070 nM. For the same compound, the 50% growth inhibitory concentration (GI50) worked out at 1700 nM in data set [7] and 22 nM in the data set with MCF7. Also, the Activity in data set [8] is 75%.
On to `COc1cc2c3c(n(CCCN4CCOCC4)c(=O)c2cc1OC(=O)N(C)C)-c1cc2c(cc1C3=O)OCO2`, for which the concentration for 50% growth inhibition (GI50) in data set [1] was 105 nM; in data set [3] it was 32 nM; in data set [4], 17 nM; in data set [5], 21 nM; in the data set with SN12C it was 25 nM; in data set [6] it was 26 nM. The GI50 in data set [7] is 32 nM; with MCF7 it was less than 10 nM. Further, in [2], the Activity was 50%.
On to `COc1cc2c3c(n(CCCN4CCOCC4)c(=O)c2cc1OC(=O)c1cccnc1)-c1cc2c(cc1C3=O)OCO2`, for which the GI50 in data set [1] is 15 nM; in data set [3] it was less than 10 nM; in data set [4] it was less than 10 nM; in data set [5] it was less than 10 nM; in the data set with SN12C, less than 10 nM; in [6], less than 10 nM. For the same compound, the GI50 (in [7]; in the data set with MCF7) was less than 10 nM in each case. The Activity in data set [2] amounted to 20%.
Regarding `COc1cc2c3c(n(CCCN4CCOCC4)c(=O)c2cc1O)-c1cc2c(cc1C3=O)OCO2`, the GI50 in data set [1] was 30 nM; in data set [3] it was less than 10 nM; in data set [4] it was less than 10 nM; in [5], less than 10 nM; in the data set on SN12C, less than 10 nM; in data set [6], 20 nM. In addition, the concentration for 50% growth inhibition (GI50) is 10 nM in [7] and less than 10 nM in the data set with MCF7. In addition, the Drug uptake entry (with Plasma [9]; in [10]) was “Active” throughout. Moreover, the Activity in data set [2] was found to be 75%.
With `COC(=O)CCC(=O)Oc1cc2c(=O)n(CCCN3CCOCC3)c3c(c2cc1OC)C(=O)c1cc2c(cc1-3)OCO2`, the GI50 in data set [1] is 37 nM; in [3] it was 14 nM; in data set [4], 18 nM; in [5], less than 10 nM; with SN12C, less than 10 nM; in data set [6], 20 nM. Besides, the GI50 in [7] was 16 nM; in the data set with MCF7, less than 10 nM. For the same compound, the result in data set [2] was inactive.
As to `COc1cc2c3c(n(CCCN4CCOCC4)c(=O)c2cc1OS(=O)(=O)O)-c1cc2c(cc1C3=O)OCO2`, the GI50 was found to be 1120 nM in data set [1]; 417 nM in data set [3]; 263 nM in data set [4]; 263 nM in data set [5]; 355 nM with SN12C; 389 nM in data set [6]. Also, the 50% growth inhibitory concentration (GI50) worked out at 389 nM in [7] and 209 nM with MCF7. In data set [8], the Activity amounted to 50%.
Consider `COc1cc2c3c(n(CCCN4CCOCC4)c(=O)c2cc1OC)-c1cc2c(cc1C3=O)OCO2` [INDOTECAN], for which the concentration for 50% growth inhibition (GI50) is 74100 nM in [1], 30 nM in data set [4], 40 nM in data set [5] and 374 nM with MCF7. Moreover, the Activity in [2] came to 100%.
For `COc1cc2c(=O)n(CCCN3CCOCC3)c3c(c2cc1OC(=O)c1cccnc1)C(=O)c1cc2c(cc1-3)OCO2`, the GI50 was 295 nM in data set [1]; 13 nM in data set [3]; 22 nM in data set [4]; less than 10 nM in data set [5]; less than 10 nM in the data set on SN12C; 30 nM in data set [6]. The GI50 is 12 nM in [7] and less than 10 nM in the data set on MCF7. For the same compound, the Activity in data set [8] turned out to be 75%.
As usually defined, the half-life is the time in which the quantity being followed falls by half. On to `COc1cc2c3c(n(CCCN4CCOCC4)c(=O)c2cc1OC(C)=O)-c1cc2c(cc1C3=O)OCO2`, for which the GI50 was 269 nM in data set [1]; less than 10 nM in data set [3]; less than 10 nM in data set [4]; less than 10 nM in data set [5]; less than 10 nM in the data set on SN12C; less than 10 nM in data set [6]. Besides, the GI50 (in data set [7]; in the data set with MCF7) was less than 10 nM each time. The Drug metabolism result in the data set on Plasma [11] is “metabolite_detected”. In addition, the half-life at 5 µM in data set [12] was found to be 54 s. Further, the outcome in data set [2] was inactive.
As to `COc1cc2c(=O)n(CCCN3CCOCC3)c3c(c2cc1OC(C)=O)C(=O)c1cc2c(cc1-3)OCO2`, the concentration for 50% growth inhibition (GI50) in data set [1] is 138 nM; in [3], less than 10 nM; in data set [4] it was 18 nM; in [5], less than 10 nM; with SN12C, less than 10 nM; in [6], 29 nM. In addition, the GI50 is 18 nM in data set [7] and less than 10 nM in the data set on MCF7. Besides, the Activity in [8] is 50%.
For `COc1cc2c(=O)n(CCCN3CCOCC3)c3c(c2cc1OC(=O)c1ccccc1)C(=O)c1cc2c(cc1-3)OCO2`, the GI50 came to 4570 nM in data set [1]; 51 nM in data set [3]; 96 nM in data set [4]; 37 nM in [5]; 54 nM in the data set on SN12C; 850 nM in data set [6]. In addition, the figures for the GI50 (in data set [7]; with MCF7) were 79 nM and 33 nM, respectively. The Activity in data set [8] was determined as 20%.
